rCAG binder – r(CAG) repeat RNA binding; TO-PRO-1 dye displacement fluorescence; inhibition, % at 3 µM; hit rate 1.3% among 370,000;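 active = inhibition above the plate cutoff, the mean of all test compounds on that plate plus 3 SD, cut at about 35% in these data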;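 also: 0% = DMSO alone and 100% = 100 µM mitoxantrone as full dye displacement; higher means more dye released from RNA so lower well fluorescence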
STEP inh – blocks human striatal-enriched tyrosine phosphatase; recombinant STEP, OMFP fluorogenic substrate, fluorescence; inhibition, % at 20 µM; hit rate 0.25% among 360,000; AID 588621;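 active = inhibition at 20 µM, scaled per plate between control wells, above about 37%, limit read from the data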;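 also: 0% = DMSO with enzyme and substrate and 100% = substrate only without enzyme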
Target sequence (P54829 whole entry, looked up): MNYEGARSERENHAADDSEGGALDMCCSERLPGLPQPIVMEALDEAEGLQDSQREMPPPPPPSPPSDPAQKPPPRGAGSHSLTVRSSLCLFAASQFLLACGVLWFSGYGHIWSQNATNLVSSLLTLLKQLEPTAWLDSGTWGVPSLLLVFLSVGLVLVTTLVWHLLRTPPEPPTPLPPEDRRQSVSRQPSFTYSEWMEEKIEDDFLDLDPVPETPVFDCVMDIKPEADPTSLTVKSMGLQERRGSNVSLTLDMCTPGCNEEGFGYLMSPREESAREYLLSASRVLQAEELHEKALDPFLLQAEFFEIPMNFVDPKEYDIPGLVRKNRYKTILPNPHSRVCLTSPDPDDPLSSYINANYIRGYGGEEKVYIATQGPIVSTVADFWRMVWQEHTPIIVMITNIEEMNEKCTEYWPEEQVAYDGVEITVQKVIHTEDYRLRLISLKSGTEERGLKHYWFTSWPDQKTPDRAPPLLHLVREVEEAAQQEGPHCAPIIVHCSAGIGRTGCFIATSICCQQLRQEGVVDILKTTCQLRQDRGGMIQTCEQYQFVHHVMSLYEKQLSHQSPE
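medium = Bis-Tris buffer pH 6.0, 2.5 mM DTT, 0.005% Tween 20 | test system = STEP (striatal-enriched tyrosine phosphatase) enzyme, cell-free | measure = normalized % inhibition | compound dosing = 20 µM, 1% DMSO | also added = 25 µM OMFP | schedule = reaction 20 min, ambient temperature | measured by = fluorescence read at 480 nm ex / 540 nm em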
Scp1 inh – inhibitors of human Scp-1 phosphatase. AID 493091. inhibition, % at 20 µM. hit rate 0.88% among 340,000. Recombinant Scp1, phosphopeptide, malachite green phosphate absorbance. Q9GZU7;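 active = inhibition above about 50% at 20 µM, limit read from the data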;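 also: plate controls were DMSO wells with enzyme for no effect and wells lacking enzyme for full effect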
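System: truncated SCP-1 phosphatase (76-261aa); medium: Tris acetate buffer pH 5.5 with MgCl2 and Tween-20; incubation: 45 min room-temperature reaction, 5 min colour, 30 min stabiliser; compound: single 20 µM dose, 1% DMSO; reagent: Phosphorylated 17-residue peptide substrate; read-out: % inhibition at 20 µM; technique: colorimetric free-phosphate detection, absorbance 630 nm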
LMPTP inh – blocks human LMPTP phosphatase; P24666; recombinant LMPTP-A, OMFP fluorogenic substrate, fluorescence intensity; inhibition, % at 20 µM; hit rate 0.22% among 360,000;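 active = compounds that cut the enzyme signal by at least half of the control window in the single-dose screen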;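 also: plate controls were DMSO wells with enzyme plus substrate for no effect and substrate without enzyme for full effect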
Target sequence (P24666 whole entry, looked up): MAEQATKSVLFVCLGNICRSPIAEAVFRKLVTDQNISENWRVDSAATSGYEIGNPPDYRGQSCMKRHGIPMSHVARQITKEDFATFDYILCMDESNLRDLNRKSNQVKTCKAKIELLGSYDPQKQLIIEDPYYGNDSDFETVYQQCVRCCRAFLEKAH
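Assay system: LMPTP-A phosphatase enzyme | Input: 0.625 nM enzyme | Also added: Fluorogenic phosphatase substrate OMFP at 400 µM final | Compound dosing: One test concentration per compound, 20 µM, with 3% DMSO overall | Schedule: 50 min enzyme reaction at room temperature, protected from light | Signal: Fluorescence intensity | Benchmarks: no-enzyme and uninhibited controls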
NadD inh – inhibitors of Staphylococcus aureus NadD; purified NadD enzyme, colorimetric absorbance read-out; inhibition, % at 20 µM; hit rate 0.78% among 360,000; AID 602399; in the data active = inhibition above about 26%
Active calls of the source: *; x = no result given. This is a sample that favours compounds with a hit; in the whole collection about 2.6% have one here.

SMILES | rCAG binder | STEP inh | Scp1 inh | LMPTP inh | NadD inh
COc1ccc(N=Nc2ccc(O)c3ncccc23)cc1 | 6.0 | 2.0 | -6.8 | 7.4 | 40.3*
C[C@@H]1ON(C)[C@H]2C[C@H]3c4cc(N5CCCCC5)ccc4CCN3C[C@@H]12 | 1.1 | x | x | x | x
CCc1cccc(NC(=O)C2CCN(c3ncnc4sc(C)c(C)c34)CC2)c1 | 6.9 | 0.2 | 1.5 | 3.2 | 18.2
O=C(NCc1ccccc1)C(c1ccc(C(F)(F)F)cc1)n1c(=O)c(-c2ccco2)nc2ccccc21 (stereo not drawn) | 36.4* | x | x | 2.5 | x
O=S(=O)(N=C1C=CC(=NS(=O)(=O)c2ccccc2)c2ccccc21)c1ccccc1 | 32.0 | -2.0 | x | 1.9 | 33.4*
Cc1nc2c(C(=O)NCc3ccc4c(c3)OCO4)c[nH]n2c(=O)c1Cl | 55.1* | -2.9 | 3.1 | -0.9 | 18.0
Cc1ccccc1CNC(=S)OC1CCC12CCC(c1ccccc1)CC2 (stereo not drawn) | 4.3 | x | x | x | x
COc1ccccc1CNc1nc(NCc2ccc(NC(C)=O)cc2)c2sccc2n1 | 4.1 | 1.7 | x | 65.1* | 14.3
COC1=C[C@H](C(=O)N[C@H]2CCCC[C@@H]2NC(C)=O)[C@H](C)[C@@H](c2ccccc2)CC1=O | 6.7 | x | x | x | x
COc1cccc(-c2csc(NC(=O)C3CC3)n2)c1 | -2.2 | -0.6 | 3.5 | 1.3 | 1.4
O=C1/C(=C/c2ccccc2)SC(=S)N1CC(=O)N1CCCCC1c1cccnc1 (stereo not drawn) | 4.2 | 1.8 | 5.8 | 4.0 | 44.7*
Nc1cc(=O)[nH]c(SCc2cccc3ccccc23)n1 | 6.5 | -0.7 | -0.9 | 0.0 | 2.7
COc1ccc(N=C2S/C(=C\c3ccco3)C(=O)N2CC(C)C)cc1 | 8.8 | 0.9 | 10.1 | 1.7 | 8.1
O=C(N/N=C/c1ccc([N+](=O)[O-])s1)c1cccc(Br)c1 | 4.3 | 55.4* | 96.5* | 74.5* | 2.7
Cc1noc(C)c1S(=O)(=O)Nc1ccc2c(c1)C(=O)N([C@H](C)CO)C[C@H](C)[C@@H](CN(C)C(=O)Nc1ccc3c(c1)OCO3)O2 | 8.4 | -3.0 | 76.4* | -0.7 | 5.7
COc1cccc(N=Nc2ccc(O)c3ncccc23)c1 | 17.8 | 1.9 | -9.8 | 3.1 | 34.3*
O[C@H](COc1ccccc1)CN1CCC(C(O)(c2ccccc2)c2ccccc2)CC1 | 0.1 | x | x | x | x
CCCc1ccc(OCC(=O)Nc2cc(S(=O)(=O)CC)ccc2O)cc1 | 35.5* | 1.4 | -1.9 | -0.2 | -7.3
O=C(NC1CCCC1)c1cccc2c1C(=O)c1ccc(/C=C/c3ccccc3)cc1S2(=O)=O | 2.9 | -1.8 | -2.7 | -0.2 | 25.2
CCN(CC)C(=O)c1ncn2c1C(=O)N[C@H](C)C2 | -1.7 | x | x | x | x
CN1CCN(C(=O)c2sc(=S)n(-c3ccccc3)c2N)CC1 | -3.4 | 96.4* | 22.0 | 2.2 | -2.7
OCC(CCc1c[nH]c2ccccc12)c1c[nH]c2ccccc12 (stereo not drawn) | 6.4 | x | x | x | x
Cc1cccc(Cn2cc(CN3CC(N(C)CCOC(=O)c4cc(C)cc(C)c4)CS3(=O)=O)nn2)c1 (stereo not drawn) | 1.8 | x | x | x | x
CC(=O)c1ccc(NC(=O)c2ccc(NC(=O)c3ccco3)cc2)cc1 | x | 85.8* | 39.5 | 72.2* | 7.0
CC(=O)Nc1ccc(CNc2nc(NCc3cccs3)nc3ccsc23)cc1 | 1.4 | 1.4 | x | 60.6* | 8.4
SMILES | rCAG binder | STEP inh | Scp1 inh | LMPTP inh | NadD inh
Cc1ccccc1OCC(=O)OCC(=O)NCc1ccco1 | -0.6 | 1.1 | -5.7 | 2.4 | -8.3
O=C(Cn1nc(-c2ccccc2)ccc1=O)NCCc1cccc(F)c1 | 0.6 | x | x | x | x
CCOC(=O)c1c(Nc2ccc(Cl)cc2)sc(/C=C2\C=Nc3ccccc32)c1O | 7.7 | -3.3 | 3.1 | 0.7 | 32.7*
COC(=O)C1CN(Cc2cn(CCC3OCCO3)nn2)CCS(=O)(=O)N1Cc1ccc(C)cc1 (stereo not drawn) | 4.6 | x | x | x | x
O=C(Nc1ccc(F)cc1)Nc1nnc(-c2ccncc2)s1 | 18.1 | 0.1 | -5.6 | 21.9 | 5.2
C=C(C)C(=O)Nc1ccc2c(c1)OCCOCCOCCO2 | 1.2 | 63.5* | 96.9* | 0.9 | 5.1
Cc1ccc(NC(=O)CC2S/C(=N/N=C/c3ccco3)NC2=O)cc1Cl (stereo not drawn) | 12.2 | 1.6 | -8.9 | -2.6 | 10.3
Cc1ccc(/C=C2/SC(=S)N(CCCC(=O)Nc3cc([N+](=O)[O-])ccc3O)C2=O)cc1 | 0.8 | -0.5 | -2.2 | -0.5 | 51.0*
O=[N+]([O-])c1ccccc1N=Nc1ccc(O)cc1O | 16.1 | 9.6 | 5.3 | 14.5 | -5.7
COc1cc([C@@H]2CC=C(C(=O)O)[C@H](c3ccc(F)cc3)N2S(=O)(=O)c2ccc(C)cc2)cc(OC)c1OC | 29.5 | 0.4 | -5.2 | 0.3 | -0.5
CCN(CC)S(=O)(=O)c1ccc(NC(=O)c2cc(-c3ccccc3)nc3ccccc23)cc1 | 0.3 | -2.6 | 7.0 | 2.0 | 21.3
Cc1csc2nc(O)c(C(=O)NCc3ccc4c(c3)OCO4)c(=O)n12 | 4.4 | 1.3 | -4.9 | 52.8* | 10.0
O=C(c1ccccc1)c1ccc(O)c(O)c1O | 15.1 | 32.0 | 66.3* | 51.0* | 5.4
Cc1ccc(S(=O)(=O)NNC(=O)c2cc3cc4ccccc4nc3s2)cc1 | 35.7* | -2.3 | -0.7 | 0.2 | 9.6
CCOc1ccc(N=C2NC(=O)S/C2=C\c2ccc(N(C)C)cc2)cc1 | 0.7 | -50.9 | 0.4 | 1.9 | 37.2*
COc1ccccc1Nc1ccc2c(O)cc(S(=O)(=O)O)cc2c1 | 74.4* | 97.1* | 81.5* | 84.9* | 21.4
COC(=O)[C@]12C[C@H](CC(=O)NCc3cccc4ccccc34)C(=O)N(CCc3ccc(OC)c(OC)c3)C1=C[C@H](C(C)C)O[C@@H]2C1CC1 | 6.6 | x | x | x | x
CCOC(=O)N1CCN(C(=O)c2ccc(Cn3c(=S)[nH]c4cc(C(=O)OC)ccc4c3=O)cc2)CC1 | 5.2 | 0.3 | -6.8 | -1.7 | 20.8
NS(=O)(=O)c1ccc(CCN2C(=O)/C(=C\c3ccc(Cl)cc3)SC2=S)cc1 | 3.9 | -1.7 | 3.3 | -2.4 | 32.6*
CCCCNC(=O)c1nc(C2CCNCC2)oc1-c1cccc(C(F)(F)F)c1 | 7.6 | x | x | 60.0* | x
COC(=O)C1CN(Cc2cn(Cc3ccccc3)nn2)CCS(=O)(=O)N1Cc1ccccc1 (stereo not drawn) | 0.5 | x | x | x | x
COc1cccc(NC(=O)Nc2nnc(COCCO)s2)c1 | 8.2 | -1.3 | x | -2.5 | -0.5
CCOC(=O)c1cn(CC)c2cc(N3CCN(C)CC3)c(F)cc2c1=O | -4.7 | -0.2 | -11.0 | -1.3 | -8.8
Nc1ccc2c(c1Cl)C(=O)c1ccc(N)c(Cl)c1C2=O | 19.1 | 98.6* | 89.7* | 82.3* | 23.2
O=C(CSc1ccc(Cl)cc1)c1ccco1 | x | 11.0 | 72.9* | 20.4 | 3.3
CC(C)C[C@@H](CNCC(=O)[C@H](Cc1c[nH]c2ccccc12)NC(=O)c1[nH]cnc1C(=O)N[C@@H](C)CN)NC(=O)c1nc[nH]c1C(=O)N[C@@H](CC(=O)O)C(=O)O | 25.7 | 2.1 | -1.9 | -4.5 | 13.5
